Assay results published in ChEMBL document CHEMBL5058577, “EUbOPEN Chemogenomics Library 2 (Multiplex)” (2022).

System: U2OS
Experiment: Multiplex assay against U2OS
Assay type: toxicity, cell-based
Details: human
Summary of the method: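 Live cells carried four stains from seeding: Hoechst33342, BioTracker Green Microtubule Cytoskeleton Dye, MitoTracker Red and Annexin V Alexa Fluor 680. They were imaged on a CQ1 microscope at 37°C and 5% CO2 after compound addition. Using CellPathfinder machine-learning gating, cells were split into Hoechst high-intensity objects or normal cells, normal cells into healthy, pyknosed or fragmented nuclei, and pyknosed cells into mitotic or apoptotic; tubulin, mitochondrial-mass and membrane-permeability phenotypes are per cents of healthy-nucleus cells.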

[1] = 12 h, 1 µM, compound concentration 1 uM, replicate 1
[2] = 12 h, 1 µM, compound concentration 1 uM, replicate 2
[3] = 12 h, 10 µM, compound concentration 10 uM, replicate 1
[4] = 12 h, 10 µM, compound concentration 10 uM, replicate 2
[5] = 24 h, 1 µM, compound concentration 1 uM, replicate 1
[6] = 24 h, 1 µM, compound concentration 1 uM, replicate 2
[7] = 24 h, 10 µM, compound concentration 10 uM, replicate 1
[8] = 24 h, 10 µM, compound concentration 10 uM, replicate 2
[9] = 48 h, 1 µM, compound concentration 1 uM, replicate 1
[10] = 48 h, 1 µM, compound concentration 1 uM, replicate 2
[11] = 48 h, 10 µM, compound concentration 10 uM, replicate 1
[12] = 48 h, 10 µM, compound concentration 10 uM, replicate 2

COc1cc(Nc2ncc3c(n2)-c2ccc(Cl)cc2C(c2c(F)cccc2OC)=NC3)ccc1C(=O)O [ALISERTIB] was tested, and the “Population Apoptotic (%)” value [1] was 63%, the “Population Fragmented Nuclei (%)” value [1] was 23% and the “Population Healthy Nuclei (%)” value [1] was 65%. For the same compound, the “Population Hoechst High Intensity Objects (%)” value [1] was 1%, the “Population Membrane Permeable-Phenotype (%)” value [1] was 4% and the “Population Mitochondria Different-Phenotype (%)” value [1] was 3%. The “Population Mitotic Cells (%)” value [1] was 36%, the “Population Normal (%)” value [1] was 98% and the “Population Pyknosed Nuclei (%)” value [1] was 10%. For the same compound, the “Population Tubulin-Different-Phenotype (%)” value [1] was 3%, the “Population Apoptotic (%)” value [2] was 71% and the “Population Fragmented Nuclei (%)” value [2] was 35%. For the same compound, the “Population Healthy Nuclei (%)” value [2] was 55%, the “Population Hoechst High Intensity Objects (%)” value [2] was 4% and the “Population Membrane Permeable-Phenotype (%)” value [2] was 8%. For the same compound, the “Population Mitochondria Different-Phenotype (%)” value [2] was 4%, the “Population Mitotic Cells (%)” value [2] was 28% and the “Population Normal (%)” value [2] was 95%. The “Population Pyknosed Nuclei (%)” value [2] was 8%, the “Population Tubulin-Different-Phenotype (%)” value [2] was 11% and the “Population Apoptotic (%)” value [3] was 79%. The “Population Fragmented Nuclei (%)” value [3] was 31%, the “Population Healthy Nuclei (%)” value [3] was 57% and the “Population Hoechst High Intensity Objects (%)” value [3] was 3%. The “Population Membrane Permeable-Phenotype (%)” value [3] was 11%, the “Population Mitochondria Different-Phenotype (%)” value [3] was 5% and the “Population Mitotic Cells (%)” value [3] was 20%. For the same compound, the “Population Normal (%)” value [3] was 96%, the “Population Pyknosed Nuclei (%)” value [3] was 11% and the “Population Tubulin-Different-Phenotype (%)” value [3] was 4%. The “Population Apoptotic (%)” value [4] was 71%, the “Population Fragmented Nuclei (%)” value [4] was 12% and the “Population Healthy Nuclei (%)” value [4] was 82%. For the same compound, the “Population Hoechst High Intensity Objects (%)” value [4] was 2%, the “Population Membrane Permeable-Phenotype (%)” value [4] was 5% and the “Population Mitochondria Different-Phenotype (%)” value [4] was 1%. The “Population Mitotic Cells (%)” value [4] was 28%, the “Population Normal (%)” value [4] was 97% and the “Population Pyknosed Nuclei (%)” value [4] was 5%. For the same compound, the “Population Tubulin-Different-Phenotype (%)” value [4] was 0%, the “Population Apoptotic (%)” value [5] was 78% and the “Population Fragmented Nuclei (%)” value [5] was 26%. For the same compound, the “Population Healthy Nuclei (%)” value [5] was 64%, the “Population Hoechst High Intensity Objects (%)” value [5] was 1% and the “Population Membrane Permeable-Phenotype (%)” value [5] was 9%. The “Population Mitochondria Different-Phenotype (%)” value [5] was 4%, the “Population Mitotic Cells (%)” value [5] was 21% and the “Population Normal (%)” value [5] was 98%. The “Population Pyknosed Nuclei (%)” value [5] was 8%, the “Population Tubulin-Different-Phenotype (%)” value [5] was 5% and the “Population Apoptotic (%)” value [6] was 75%. The “Population Fragmented Nuclei (%)” value [6] was 20%, the “Population Healthy Nuclei (%)” value [6] was 63% and the “Population Hoechst High Intensity Objects (%)” value [6] was 2%. For the same compound, the “Population Membrane Permeable-Phenotype (%)” value [6] was 6%, the “Population Mitochondria Different-Phenotype (%)” value [6] was 2% and the “Population Mitotic Cells (%)” value [6] was 25%. For the same compound, the “Population Normal (%)” value [6] was 97%, the “Population Pyknosed Nuclei (%)” value [6] was 15% and the “Population Tubulin-Different-Phenotype (%)” value [6] was 2%. The “Population Apoptotic (%)” value [7] was 84%, the “Population Fragmented Nuclei (%)” value [7] was 30% and the “Population Healthy Nuclei (%)” value [7] was 55%. The “Population Hoechst High Intensity Objects (%)” value [7] was 4%, the “Population Membrane Permeable-Phenotype (%)” value [7] was 13% and the “Population Mitochondria Different-Phenotype (%)” value [7] was 5%. The “Population Mitotic Cells (%)” value [7] was 15%, the “Population Normal (%)” value [7] was 95% and the “Population Pyknosed Nuclei (%)” value [7] was 13%. For the same compound, the “Population Tubulin-Different-Phenotype (%)” value [7] was 4%, the “Population Apoptotic (%)” value [8] was 90% and the “Population Fragmented Nuclei (%)” value [8] was 12%. For the same compound, the “Population Healthy Nuclei (%)” value [8] was 77%, the “Population Membrane Permeable-Phenotype (%)” value [8] was 9% and the “Population Mitochondria Different-Phenotype (%)” value [8] was 4%. For the same compound, the “Population Mitotic Cells (%)” value [8] was 9%, the “Population Pyknosed Nuclei (%)” value [8] was 9% and the “Population Tubulin-Different-Phenotype (%)” value [8] was 5%. The “Population Apoptotic (%)” value [9] was 85%, the “Population Fragmented Nuclei (%)” value [9] was 28% and the “Population Healthy Nuclei (%)” value [9] was 59%. The “Population Hoechst High Intensity Objects (%)” value [9] was 3%, the “Population Membrane Permeable-Phenotype (%)” value [9] was 6% and the “Population Mitochondria Different-Phenotype (%)” value [9] was 5%. For the same compound, the “Population Mitotic Cells (%)” value [9] was 14%, the “Population Normal (%)” value [9] was 96% and the “Population Pyknosed Nuclei (%)” value [9] was 12%. For the same compound, the “Population Tubulin-Different-Phenotype (%)” value [9] was 3%, the “Population Apoptotic (%)” value [10] was 78% and the “Population Fragmented Nuclei (%)” value [10] was 29%. The “Population Healthy Nuclei (%)” value [10] was 53%, the “Population Membrane Permeable-Phenotype (%)” value [10] was 11% and the “Population Mitochondria Different-Phenotype (%)” value [10] was 6%. The “Population Mitotic Cells (%)” value [10] was 21%, the “Population Pyknosed Nuclei (%)” value [10] was 17% and the “Population Tubulin-Different-Phenotype (%)” value [10] was 4%. For the same compound, the “Population Apoptotic (%)” value [11] was 88%, the “Population Fragmented Nuclei (%)” value [11] was 34% and the “Population Healthy Nuclei (%)” value [11] was 44%. The “Population Hoechst High Intensity Objects (%)” value [11] was 9%, the “Population Membrane Permeable-Phenotype (%)” value [11] was 16% and the “Population Mitochondria Different-Phenotype (%)” value [11] was 9%. For the same compound, the “Population Mitotic Cells (%)” value [11] was 11%, the “Population Normal (%)” value [11] was 90% and the “Population Pyknosed Nuclei (%)” value [11] was 21%. For the same compound, the “Population Tubulin-Different-Phenotype (%)” value [11] was 9%, the “Population Fragmented Nuclei (%)” value [12] was 16% and the “Population Healthy Nuclei (%)” value [12] was 70%. The “Population Hoechst High Intensity Objects (%)” value [12] was 5%, the “Population Membrane Permeable-Phenotype (%)” value [12] was 7% and the “Population Mitochondria Different-Phenotype (%)” value [12] was 3%. For the same compound, the “Population Normal (%)” value [12] was 94%, the “Population Pyknosed Nuclei (%)” value [12] was 13% and the “Population Tubulin-Different-Phenotype (%)” value [12] was 2%.
